# Laboratory results reported in ChEMBL document CHEMBL1158585, “Oploxynes A and B, polyacetylenes from the stems of Oplopanax elatus” (J Nat Prod, 2010).
# Activity calls are given as the source filed them. The rule behind the calls is not given here.
# Legend:
# [1] = system: RAW264.7; test: Antiinflammatory activity in lipopolysaccharide-induced mouse RAW264.7 cells assessed as inhibition of nitric oxide production after 20 to 24 hrs by Griess method; format: functional, cell-based
# How it was run: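 RAW264.7 cells seeded at 1 × 10⁵ cells/well and left 6 h to attach, then given phenol red-free medium with 1 µg/mL E. coli LPS (strain 055:B5), with or without compound, for 20-24 h. Compounds were serially diluted. Supernatant nitrite read by Griess reagent, absorbance at 540 nm, against a NaNO₂ standard curve. Control got 0.5% (v/v) DMSO. Triplicate wells.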
# [2] = system: RAW264.7; test: Cytotoxicity in mouse RAW264.7 cells; format: cell-based
# [3] = system: RAW264.7; test: Antiinflammatory activity in lipopolysaccharide-induced mouse RAW264.7 cells assessed as inhibition of prostaglandin E2 production after 20 to 24 hrs; format: functional, cell-based
# How it was run: (§1)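 PGE₂ made from endogenous arachidonic acid was measured with a commercial PGE₂ parameter assay kit, following the manufacturer's protocol.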
# [4] = system: RAW264.7; test: Antiinflammatory activity in lipopolysaccharide-induced mouse RAW264.7 cells assessed as inhibition of prostaglandin E2 production at 8 uM after 24 hrs; format: functional, cell-based; how it was run: as §1
# [5] = system: RAW264.7; test: Antiinflammatory activity in lipopolysaccharide-induced mouse RAW264.7 cells assessed as inhibition of nitric oxide production at 8 uM after 24 hrs by Griess method; format: functional, cell-based
# How it was run: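 RAW264.7 cells seeded at 1 × 10⁵ cells/well and left 6 h to attach, then exposed to compound at 8 µM for 24 h in phenol red-free medium with 1 µg/mL E. coli LPS (strain 055:B5). Supernatant nitrite read by Griess reagent at 540 nm against a NaNO₂ standard curve. Control got 0.5% (v/v) DMSO. Triplicate wells.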
Compound,IC50 [1] [nM],IC50 [2] [nM],IC50 [3] [nM],inhibition [4],inhibition [5]
C=CC(O)C#CC#C[C@@H](O)/C=C\CCCCCCC (mixture of isomers),1280,3770,1540,–,–
CCCCCCC/C=C\[C@H](O)C#CC#C[C@@H](O)CC [OPLOPANDIOL],2720,> 40000,2990,Active,Active
CCCCCCC[C@@H]1O[C@@H]1[C@H](O)C#CC#C[C@@H](O)CC [OPLOXYNE A],1980,> 40000,3080,Active,Active
CCCCCCC[C@@H](OC)[C@H](O)[C@H](O)C#CC#C[C@@H](O)CC [OPLOXYNE B],> 40000,> 40000,> 40000,–,–
